Shown are actives, neighbours in structure and some others; about 1.9% of the full set was active somewhere.
Insulin prom up – MIN6 insulin promoter up-regulation | MIN6 insulin promoter-GFP reporter, high-content imaging; stronger effect = higher value | z-score at 5 µM | hit rate 0.3% among 190,000 | AID 1625;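 active = z-score above 3 at 5 µM with at least 500 cells counted in the well; inconclusive = wells under 500 cells, flagged as cytotoxic or low count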
b-catenin transl – alters nuclear translocation of beta-catenin in HeLa cells; nuclear translocation activity, % at 5 µM; AID 1665; hit rate 0.3% among 190,000; immunofluorescence imaging;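 active = nuclear translocation activity above 50% at 5 µM, with a well cell count of 50 or more; inconclusive = wells under 50 cells across six images, flagged as toxic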;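 note: per-cell ratio of nuclear to cytoplasmic median beta-catenin stain intensity; plate controls were DMSO negative control for no effect and GSK-3 inhibitor IX positive control for full effect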
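System: Human HeLa cells, endogenous beta-catenin | Compound dosing: 5 µM primary, 0.02–20 µM confirmation | Timing: 24 h compound exposure at 37°C, 5% CO2 | Measured by: Fluorescence imaging of beta-catenin antibody stain plus DAPI | Read-out basis: % activation of per-cell nuclear versus cytoplasmic median beta-catenin signal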
MT stabilizer – stabilizes microtubules in HeLa cells | hit rate 0.83% among 200,000 | AID 2205 | HeLa tubulin immunostaining HCS, 24 h; share of cells brighter than vehicle mean+2SD | % tubulin-high responders, % at 10 µM;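 active = plate Z-score above 3 for both tubulin-high and condensed-nucleus cell shares, with cell loss under 80%, at 10 µM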;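 note: anti alpha tubulin signal scored within the nucleus-defined area of each cell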
Autophagy mod – modulators of autophagy; MEF GFP-LC3 puncta imaging; test concentration mostly 10 µM; calls only at 10 µM (by protocol); hit rate 0.98% among 190,000; AID 463193;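 active = percentage of spot-positive cells more than 3 SD above its plate mean, without a fluorescence outlier flag or 80% toxicity; inconclusive = no clear call, values can overlap the other calls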;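 note: spot-positive cell cutoff set from DMSO-treated cells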
Numbers without * were called inactive; i = inactive; ? = inconclusive; nt = not tested or not shown; + = active, no number.

SMILES	Insulin prom up	b-catenin transl	MT stabilizer	Autophagy mod
OCC1CCN(Cc2cn(Cc3ccccc3)nc2-c2cc3ccccc3o2)CC1	-1.6	-2	3	i
COc1cc(C(=O)Nc2ccc3c(c2)CCN3C(C)=O)cc(OC)c1OC	0.27	0	22*	i
CC(C)C(NC(=O)C12CC3CC(CC(C3)C1)C2)C(=O)N/N=C/C1=C(N2CCOCC2)C(=C\c2ccc([N+](=O)[O-])cc2)/CC1 (stereo not drawn)	0.27	1	3	+
C#CCSc1nnnn1-c1cccc(Cl)c1	-0.26	-2	nt	nt
O=C(/C=C/c1ccc([N+](=O)[O-])cc1)NCC1CCCO1 (stereo not drawn)	-0.37	0	3	i
Cc1nn(-c2c(Cl)cc(Cl)cc2Cl)c(=O)c2ccccc12	3.4*	nt	2	i
CC(C)c1ccc(C2C(C#N)=C(N)N3C(=C2C#N)Sc2ccccc23)cc1 (stereo not drawn)	0.92	0	4	+
COc1cccc(-c2cc(C(=O)Nc3cc(C)on3)no2)c1	-0.06	-2	2	i
CC(=O)Nc1cccc(NC(=O)CSc2ccc(-c3cccnc3)nn2)c1	0.36	1	2	+
CCc1cc(-c2n[nH]c(=S)n2-c2ccccc2C)cs1	0.31	nt	1	i
COc1cc(CNCCO)cc(Br)c1OCc1ccccc1Cl	-0.95	6	2	i
Cc1ccc(NC(=O)c2snc3ccc(Cl)cc23)cc1C	-0.21	0	2	i
C=CCn1c(SCc2csc(C)n2)nc2sc3c(c2c1=O)CCCC3	1.4	nt	2	i
CCOC(=O)COc1cccc2c(=O)n(CC(=O)N3CCCCC3)ccc12	1.5	1	nt	nt
COc1ccc(Nc2ccc3c(c2)=NC2(CCCCC2)[N+]=3[O-])cc1	-2.4	5	24	+
CCOC(=O)N1CCC(=NNc2nc3ccccc3s2)CC1	-1	-1	nt	nt
O=C(Cc1csc(Nc2nc(=S)[nH]c3ccccc23)n1)NCCCN1CCN(c2ccccc2F)CC1	-0.46	-1	2	+
CCOc1ccccc1C1C2=C(COC2=O)Nc2cc3c(cc21)OCO3 (stereo not drawn)	-1.4	2	7	i
CCOc1cc(C(=O)OCC(=O)Nc2ncc(Cl)c(C)c2Cl)ccc1OCC(=O)N1CCOCC1	0.44	-1	6	i
O=C(OCC(=O)N1CCc2ccccc2C1)c1cccnc1Cl	-0.41	-1	3	i
CCOC(=O)/C(=C\C=C1/Sc2cc(OCC)c(OCC)cc2N1CC)C(C)=O	nt	12	80	+
O=C(N/C(=C/c1ccc(Br)cc1)C(=O)N1CCCC1=O)c1ccco1	0.38	0	2	i
O=C(COc1cccnc1[N+](=O)[O-])NCc1ccco1	nt	0	4	i
O=C1N/C(=C\c2nc3ccccc3s2)c2ccccc21	-0.41	-4	nt	nt
COc1ccccc1NS(=O)(=O)c1cccc(NC(=O)Cc2cccs2)c1	0.04	-1	1	i
SMILES	Insulin prom up	b-catenin transl	MT stabilizer	Autophagy mod
CCOc1ccc2[nH]c(=O)c(CN(CCc3ccccc3)C(=O)N3CCOCC3)cc2c1	5.5*	0	2	i
COc1ccc(C2CC(c3cccc(OC)c3OC)n3nnnc3N2)cc1 (stereo not drawn)	-0.58	-4	5	i
O=C(O)c1ccccc1Sc1c([N+](=O)[O-])cc(C(F)(F)F)cc1[N+](=O)[O-]	-0.66	0	4	i
O=c1oc2ccccc2cc1-c1nc2c(s1)CCc1ccccc1-2	1.2	nt	3	+
COc1ccc(C2C=C(c3ccccc3)Nc3nnnn32)cc1 (stereo not drawn)	-1.3	-4	5	i
COc1ccc(C(=O)NC(=S)Nc2ccc(S(N)(=O)=O)cc2)cc1	0.55	2	1	i
COc1ccccc1C1CC(=O)Nc2cc3c(cc21)OCCO3 (stereo not drawn)	-1	-3	13	+
O=C1C=C(Nc2ccc(Cl)cc2)CC(c2ccccc2)C1 (stereo not drawn)	-0.14	126*	14*	i
COCC(=O)N(Cc1ccco1)c1nnc(C2CCOC2)s1 (stereo not drawn)	0.04	nt	2	+
CCc1ccc2c(c1)cc(CN(C(=S)Nc1ccc(Cl)cc1)C1CC1)c1nnnn12	0.54	-1	1	+
CC(CNC(=S)Nc1cc(F)cc(F)c1)CSc1ccc(Cl)cc1 (stereo not drawn)	-0.81	-2	2	i
Cc1ccc(NC(=S)N(CCCN2CCN(C)CC2)Cc2cccs2)cc1C	-1.3	0	6	+
CC(=O)NC1(C(=O)O)CCCC1	0.78	-1	nt	nt
CN(C)S(=O)(=O)c1ccc(NC(=O)CCNC(=O)c2ccc([N+](=O)[O-])cc2)cc1	-0.06	1	2	i
Cc1ccc([N+](=O)[O-])cc1NC(=S)NC(=O)c1cccs1	0.6	2	9	i
Cc1onc(-c2ccccc2Cl)c1C(=O)Nc1sc2c(c1C#N)CCC2	0.61	0	7	i
Cc1nc2ccc(S(=O)(=O)Nc3cc(-c4nc5cccnc5s4)ccc3C)cc2s1	0.79	4	21*	i
COc1ccc(C2C=C(c3ccc(Br)s3)Nc3ncnn32)cc1OC (stereo not drawn)	-0.39	58*	29*	i
CCN(CC)CCCNC(=O)c1sc2nc(-c3ccc(F)cc3)cn2c1C	0.67	nt	3	+
COc1ccccc1NC(=O)N(Cc1ccco1)Cc1cc2cc(C)cc(C)c2[nH]c1=O	-1.7	33	26*	i
COc1cccc(C(=O)N/N=C(/c2ccccc2)c2ccccn2)c1	-1.8	-1	2	+
CC1=C(C)C(=O)NC(Nc2nc(C)c3cc(C)cc(C)c3n2)N1 (stereo not drawn)	nt	nt	8	+
O=C(/C=C/c1ccc2ccccc2n1)c1cc(Br)ccc1O	4.4*	-1	nt	nt
O=C(Nc1ccc(Cl)cc1)/C(=C/c1ccc([N+](=O)[O-])cc1)c1nc2ccccc2s1	-4.9	-3	36*	i
Cc1ccc(Cn2c(=N)n(CC(=O)c3ccc([N+](=O)[O-])cc3)c3ccccc32)cc1	?	3	38	i
SMILES	Insulin prom up	b-catenin transl	MT stabilizer	Autophagy mod
O=C(CSc1nccc(=O)[nH]1)Nc1cccc(S(=O)(=O)N2CCOCC2)c1	nt	0	5	i
Cc1cccc(N2CCN(Cc3cn(C)nc3-c3ccccc3F)CC2)n1	0.4	103*	34*	i
COc1ccc(N(C(=O)c2ccco2)S(=O)(=O)c2cc(Cl)c(Cl)cc2Cl)cc1	-0.32	nt	33*	i
CCCn1c(SCC(=O)NC2CCCCC2)nnc1-c1ccncc1	3.1*	-4	1	i
CCOc1cc(N(CC)CC)ccc1/C=C(/C#N)c1nc2ccccc2[nH]1	nt	-1	12	+
CC(=O)N1CC=C2C(C#N)=C(N)C(C#N)(C#N)[C@H](c3ccoc3)[C@H]2C1	0.97	2	2	i
CC1CC(=O)c2c(cc3c(-c4c(O)cc(O)c5c(O)c6c(cc45)OC(C)CC6=O)c(O)cc(O)c3c2O)O1 (stereo not drawn)	-3	-3	32*	i

Compound activity: PubChem, several laboratories
